This note sets out measurements from ChEMBL document CHEMBL3244197, “Mercaptoimidazolylpropionic acid hydrobromide. Inhibition of tadpole collagenase and related properties” (J Med Chem, 1978).

Data set [1] is described as follows: (§1) Inhibition of Rana catesbeiana tadpole collagenase using lathyritic rat skin collagen as substrate after 41 hrs by radial diffusion assay. To be noted: read-out: I50. In short, it runs like this: (§2)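 Enzyme cultured from tadpole tail fin and back skin, purified by ammonium sulfate precipitation and Sephadex G-200, concentrated 20-fold by ultrafiltration at 4 °C. Gel: Tris-buffered pH 7.6, 1% agarose with 0.1% collagen, set 2 h at 20 °C, held ≥40 h at 4 °C. Wells (3.0 mm) received 15 µL enzyme ± inhibitor. Incubation 41 h at 28 °C, then 2 h at 37 °C. Lysis-zone diameter read as radial diffusion units; concentration for 50% inhibition taken.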

In data set [2] the test system is Mus musculus. As to the kind of experiment: Toxicity in Swiss-Wistar mouse assessed as body weight gain at 1980 mg/kg, ip after 3 days (reference value: 20%). The data set is classed as organism-based. Set-up: dose 1980 mg/kg, route intraperitoneal. The note with it: in vivo, 72 h.
A short description of data set [3]: Half life of the compound in phosphate buffer with 214 ml/min oxygen flow assessed as oxidation at 0.25 mM by Ellman's method. Type of data set: physicochemical. The procedure, abridged: (§3)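 35 mL sample, 0.1 M phosphate buffer pH 7.4, oxygen-saturated; water-vapour-saturated O2 bubbled through via gas dispersion tube at 20 °C. 200 µL aliquots withdrawn over time; remaining SH titre measured by quantitative Ellman determination; half-time in hours.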
For orientation: In Ellman's method for cholinesterases, released thiocholine reacts with DTNB.

Data set [4] concerns Mus musculus. In words: Toxicity in Swiss-Wistar mouse assessed as body weight gain at 418 mg/kg, ip after 3 days (reference value: 20%). To be noted: in vivo, 72 h. Set-up: dose 418 mg/kg, route intraperitoneal. Type of data set: organism-based.
In data set [5] the test system is Mus musculus. As to the kind of experiment: Toxicity in Swiss-Wistar mouse assessed as body weight gain at 189 mg/kg, ip after 3 days (reference value: 20%). The arrangement: dose 189 mg/kg, route intraperitoneal. The note with it: in vivo, 72 h. The data set is classed as organism-based.
In data set [6] the test system is Mus musculus. In words: Toxicity in Swiss-Wistar mouse assessed as body weight gain at 885 mg/kg, ip after 3 days (reference value: 20%). The data set is classed as organism-based. The arrangement: dose 885 mg/kg, route intraperitoneal. The note with it: in vivo, 72 h.
For another data set, the system named is Bacillus subtilis. In words: Mutagenicity in repair-deficient Bacillus subtilis assessed as growth inhibition at 0.1 M. Type of data set: toxicity, organism-based. To be noted: in vivo. In short, it runs like this: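 Repair-deficient tester strains exposed to test compound at 0.10 M, with chloroacetaldehyde (0.10 M) as mutagen reference; growth inhibition scored.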

Data set [7] relates to Mus musculus. In words: Toxicity in Swiss-Wistar mouse assessed as change in health condition at 189 to 1980 mg/kg, ip after 7 days. The arrangement: dose 189-1980 mg/kg, route intraperitoneal. Type of data set: organism-based. The note with it: in vivo, 168 h.
Data set [8] can be described thus: Half life of the compound in phosphate buffer with 400 ml/min oxygen flow assessed as oxidation at 0.14 mM by Ellman's method. The data set is classed as physicochemical. In short, it runs like this: as §3
A further data set is filed under the species Rana catesbeiana. The data set is described as §1. In short, it runs like this: as §2
Data set [9] is described as follows: Half life of the compound in phosphate buffer with 350 ml/min oxygen flow assessed as oxidation at 0.27 mM by Ellman's method. Type of data set: physicochemical. In short, it runs like this:
as §3

Data set [10] is described as follows: Half life of the compound in phosphate buffer with 200 ml/min oxygen flow assessed as oxidation at 0.28 mM by Ellman's method. The data set is classed as physicochemical. The procedure, abridged: as §3
A short description of data set [11]: Half life of the compound in phosphate buffer with 360 ml/min oxygen flow assessed as oxidation at 0.16 mM by Ellman's method. Type of data set: physicochemical. In short, it runs like this: as §3
Data set [12] is described as follows: Half life of the compound in phosphate buffer with 214 ml/min oxygen flow assessed as oxidation at 0.24 mM by Ellman's method. Type of data set: physicochemical. The procedure, abridged: as §3

pIC50: −log10 of the molar value. Active and inactive are the calls of the source. No cut-off for these calls is given here. Where only a bound is given, the exact number is not on record here.

The term half-life denotes the time in which the quantity being followed falls by half. With `Br.O=C(O)C(S)Cc1cnc[nH]1` (racemic), in [1], the pIC50 is 2.42. Moreover, the Activity in the data set with Mus musculus [2] is 18%; in the data set with Mus musculus [4], 18%; in the data set with Mus musculus [5], 22%; in the data set with Mus musculus [6], 23%; in the data set with Bacillus subtilis it was “Non-toxic”; in the data set on Mus musculus [7], “Non-toxic”. The half-life at 250 µM in data set [3] is 12.7 h. Further, the half-life at 140 µM in [8] is 8.7 h.
On to `O=C(O)C(Br)Cc1cnc[nH]1` (racemic), for which the I50 result in the data set filed under Rana catesbeiana was “inactive”.
Take `CC(=O)N[C@@H](CS)C(=O)O` [ACETYLCYSTEINE]: the pIC50 in data set [1] was no more than 1.00. Moreover, in data set [9], the half-life at 270 µM was 10.9 h. For the same compound, the half-life at 280 µM in data set [10] was 12.8 h.
Consider `N[C@@H](CS)C(=O)O` [CYSTEINE], for which the pIC50 in data set [1] is 2.06. Moreover, the half-life at 160 µM in data set [11] is 5.3 h. In addition, in [12], the half-life at 240 µM is 6.4 h.
In the case of `N[C@@H](Cc1c[nH]cn1)C(=O)O` [HISTIDINE], in data set [1], the pIC50 was no more than 1.00.
